Measurements as given in ChEMBL document CHEMBL1156490, “TLR9 agonist acts by different mechanisms synergizing with bevacizumab in sensitive and cetuximab-resistant colon cancer xenografts” (2007).
Calls of active or inactive are those of the source. The calls are words filed in the database; no cut-off is given here.

Experiments:
Homo sapiens [1] = experiment: Inhibition of activated form of pAkt expression in human GEO tumor xenografts in BALB/c mouse at 1 mg/kg, ip three times a week for 4 weeks measured after 8 weeks by ELISA; type: functional, organism-based; design: dose 1 mg/kg
Homo sapiens [2] = experiment: Potentiation of bevacizumab-induced inhibition of hVEGF level in human GEO tumor xenografts in BALB/c mouse at 1 mg/kg, ip three times a week for 4 weeks measured after 8 weeks by ELISA; type: functional, organism-based; design: dose 1 mg/kg
Summary of the method: (§1)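 Serum was taken from killed xenograft-bearing mice and assayed by sandwich ELISA. Plates were coated overnight at 4°C with anti-hVEGF or anti-mVEGF polyclonal antibody (1 μg/ml in PBS, pH 7.5), with avidin–biotinylated HRP detection and absorbance read at 490 nm. Concentrations came from linear regression of recombinant hVEGF or mVEGF standard curves.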

Homo sapiens [3] = experiment: Potentiation of bevacizumab-induced inhibition of activated form of VEGF expression in human GEO tumor xenografts in BALB/c mouse at 1 mg/kg, ip three times a week for 4 weeks measured after 8 week by ELISA; type: functional, organism-based; design: dose 1 mg/kg
LS174T [4] = experiment: Potentiation of bevacizumab-induced antitumor activity against human LS174T tumor xenografted BALB/c mouse at 1 mg/kg, ip three times a week for 4 weeks measured after 8 weeks; type: functional; settings: route intraperitoneal
Summary of the method: (§2)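 Athymic nude mice, five weeks old, received s.c. GEO, LS174T or GEO-CR cells (10^7 per mouse) in Matrigel and were randomized at day 7, 10 per group. Dosing was i.p. 1 mg/kg three times weekly plus i.p. bevacizumab 5 mg/kg twice weekly, on days 7–11, 14–18 and 21–25; only the first agent continued on days 28–32. Tumor volume = π/6 × larger × (smaller diameter)². Analysis was by Student's t test.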

Homo sapiens [5] = experiment: Potentiation of bevacizumab-induced inhibition of activated form of pAkt expression in human GEO tumor xenografts in BALB/c mouse at 1 mg/kg, ip three times a week for 4 weeks measured after 8 weeks by ELISA; type: functional, organism-based; design: dose 1 mg/kg
LS174T [6] = experiment: Potentiation of bevacizumab-induced antitumor activity against human LS174T tumor xenografted BALB/c mouse assessed as induction of necrosis at 1 mg/kg, ip three times for week for 4 weeks measured after 8 weeks; type: functional; settings: route intraperitoneal
Summary of the method: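 LS174T s.c. xenografts (10^7 cells in Matrigel) in nude mice received the combined i.p. schedule (1 mg/kg three times weekly plus bevacizumab 5 mg/kg twice weekly). Necrosis was judged by pathological and immunohistochemical analysis of formalin-fixed paraffin sections (5 μm).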

HUVEC [7] = experiment: Inhibition of VEGF-stimulated network formation in HUVEC at 1 uM; type: functional, cell-based; settings: Homo sapiens
Summary of the method: (§3)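 HUVEC (4 × 10^5) in RPMI 1640 were seeded on solidified Matrigel (prepared 30 min at 37°C), with or without 1 μM test agent. Cultures were kept at 37°C and photographed at 0 and 24 h to assess capillary tube and network formation.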

Homo sapiens [8] = experiment: Potentiation of bevacizumab-induced inhibition of mVEGF level in human GEO tumor xenografted in BALB/c mouse at 1 mg/kg, ip three times a week for 4 weeks measured after 8 weeks by ELISA; type: functional, organism-based; design: dose 1 mg/kg; summary of the method: as §1
Homo sapiens [9] = experiment: Inhibition of total amount of MAPK and Akt in human GEO tumor xenografts in BALB/c mouse at 1 mg/kg, ip three times a week for 4 weeks measured after 8 weeks by ELISA; type: functional, organism-based; design: dose 1 mg/kg
Homo sapiens [10] = experiment: Antitumor activity in cetuximab-resistant human GEO-CR tumor xenografted BALB/c mouse at 1 mg/kg, ip administered 3 times per week for 4 weeks; type: functional, organism-based; design: dose 1 mg/kg
Summary of the method: (§4)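 Athymic nude mice, five weeks old, received s.c. GEO, LS174T or GEO-CR colon cancer cells (10^7 per mouse) in Matrigel. Tumors were detected after 7 days and groups of 10 were randomized. Dosing was i.p. at 1 mg/kg three times per week for 4 weeks. Tumor volume = π/6 × larger diameter × (smaller diameter)². Groups were compared by Student's t test.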

LS174T [11] = experiment: Antitumor activity against human LS174T tumor xenografted BALB/c mouse assessed as tumor volume at 1 mg/kg, ip three times a week for 4 weeks measured after 8 weeks; type: functional; settings: route intraperitoneal; summary of the method: as §4
Homo sapiens [12] = experiment: Antitumor activity against human GEO tumor xenografted BALB/c mouse at 1 mg/kg, ip three times a week for 4 weeks measured after 8 weeks; type: functional, organism-based; design: dose 1 mg/kg; summary of the method: as §4
Homo sapiens [13] = experiment: Inhibition of activated form of pMAPK expression in human GEO tumor xenografts in BALB/c mouse at 1 mg/kg, ip three times a week for 4 weeks measured after 8 weeks by ELISA; type: functional, organism-based; design: dose 1 mg/kg
Homo sapiens [14] = experiment: Inhibition of hVEGF level in human GEO tumor xenografts in BALB/c mouse at 1 mg/kg, ip three times a week for 4 weeks measured after 8 weeks by ELISA; type: functional, organism-based; design: dose 1 mg/kg; summary of the method: as §1
Homo sapiens [15] = experiment: Potentiation of bevacizumab-induced antitumor activity against human GEO tumor xenografted BALB/c mouse at 1 mg/kg, ip three times a week for 4 weeks measured after 8 weeks; type: functional, organism-based; design: dose 1 mg/kg; summary of the method: as §2
Homo sapiens [16] = experiment: Inhibition of mVEGF level in human GEO tumor xenografted in BALB/c mouse at 1 mg/kg, ip three times a week for 4 weeks measured after 8 weeks by ELISA; type: functional, organism-based; design: dose 1 mg/kg; summary of the method: as §1
HUVEC [17] = experiment: Inhibition of adhesion to matrix in HUVEC at 1 uM by cell adhesion assay; type: functional, cell-based; settings: Homo sapiens
Summary of the method: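 Wells were precoated for 1 h with Matrigel (1 mg/ml) or 0.1% BSA in serum-free medium as a negative control. HUVEC (20,000 per well) were then plated in serum-free medium with or without 1 μM test agent, and adherent cells were quantified.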

Homo sapiens [18] = experiment: Potentiation of bevacizumab-induced inhibition of activated form of pMAPK expression in human GEO tumor xenografts in BALB/c mouse at 1 mg/kg, ip three times a week for 4 weeks measured after 8 weeks by ELISA; type: functional, organism-based; design: dose 1 mg/kg
[19] = Potentiation of bevacizumab-induced antitumor activity in cetuximab-resistant human GEO-CR tumor xenografted BALB/c mouse assessed tumor volume at 1 mg/kg, ip; type: functional; settings: route intraperitoneal; summary of the method: as §2
[20] = Potentiation of cetuximab-induced cytotoxicity in human MDA468 cells assessed as lysis at 5 uM by ADCC assay; type: functional, MDA-MB-468
Summary of the method: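 Effector cells were nonadherent PBLs from human PBMCs, preincubated 24 h with or without 5 μM test agent. MDA468 targets were loaded with BATDA, treated with or without cetuximab (10 μg/ml), and mixed with effectors at varying ratios for 2 h at 37°C. Lysis was read by europium fluorescence in the supernatant.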

Homo sapiens [21] = experiment: Inhibition of activated form of VEGF expression in human GEO tumor xenografts in BALB/c mouse at 1 mg/kg, ip three times a week for 4 weeks measured after 8 weeks by ELISA; type: functional, organism-based; design: dose 1 mg/kg
HUVEC [22] = experiment: Inhibition of VEGF-stimulated capillary tube formation in HUVEC at 1 uM; type: functional, cell-based; settings: Homo sapiens; summary of the method: as §3
HUVEC [23] = experiment: Inhibition of migration in HUVEC at 1 uM by wound healing assay; type: functional, cell-based; settings: Homo sapiens

SMILES: Cc1cn([C@H]2C[C@H](OP(O)(=S)OC[C@H]3O[C@@H](n4ccc(N)nc4=O)[C@H](O)[C@@H]3OP(O)(=S)OC[C@H]3O[C@@H](n4cc(C)c(=O)[nH]c4=O)C[C@@H]3OP(O)(=S)OC[C@H]3O[C@@H](n4cnc5c(=O)nc(N)[nH]c54)[C@H](O)[C@@H]3OP(O)(=S)OC[C@H]3O[C@@H](n4cnc5c(N)ncnc54)[C@H](O)[C@@H]3OP(O)(=S)OC[C@H]3O[C@@H](n4ccc(N)nc4=O)[C@H](O)[C@@H]3OP(O)(=S)OC[C@H]3O[C@@H](n4ccc5c(=O)nc(N)[nH]c54)C[C@@H]3OP(O)(=S)OC[C@H]3O[C@@H](n4cc(C)c(=O)[nH]c4=O)C[C@@H]3OP(O)(=S)OC[C@H]3O[C@@H](n4cc(C)c(=O)[nH]c4=O)C[C@@H]3OP(O)(=S)OC[C@H]3O[C@@H](n4ccc(N)nc4=O)[C@H](O)[C@@H]3OP(O)(=S)OC[C@H]3O[C@@H](n4cc(C)c(=O)[nH]c4=O)C[C@@H]3OP(O)(=S)OCC(O)COP(O)(=S)O[C@H]3C[C@H](n4cc(C)c(=O)[nH]c4=O)O[C@@H]3COP(O)(=S)O[C@H]3[C@@H](O)[C@H](n4ccc(=N)[nH]c4=O)O[C@@H]3COP(O)(=S)O[C@H]3C[C@H](n4cc(C)c(=O)[nH]c4=O)O[C@@H]3COP(O)(=S)O[C@H]3C[C@H](n4cc(C)c(=O)[nH]c4=O)O[C@@H]3COP(O)(=S)O[C@H]3C[C@H](n4ccc5c(=O)nc(N)[nH]c54)O[C@@H]3COP(O)(=S)O[C@H]3[C@@H](O)[C@H](n4ccc(N)nc4=O)O[C@@H]3COP(O)(=S)O[C@H]3[C@@H](O)[C@H](n4cnc5c(N)ncnc54)O[C@@H]3COP(O)(=S)O[C@H]3[C@@H](O)[C@H](n4cnc5c(=O)nc(N)[nH]c54)O[C@@H]3COP(O)(=S)O[C@H]3C[C@H](n4cc(C)c(=O)[nH]c4=O)O[C@@H]3COP(O)(=S)O[C@H]3[C@@H](O)[C@H](n4ccc(N)nc4=O)O[C@@H]3COP(O)(=S)O[C@H]3C[C@H](n4cc(C)c(=O)[nH]c4=O)O[C@@H]3CO)[C@@H](CO)O2)c(=O)[nH]c1=O (stereo partly drawn)
- Activity (Homo sapiens [1]): Active
- Activity (Homo sapiens [2]): Active
- Activity (Homo sapiens [3]): Active
- Activity (LS174T [4]): 95%
- Activity (Homo sapiens [5]): Active
- Activity (LS174T [6]): 90%
- Activity (HUVEC [7]): Active
- Activity (Homo sapiens [8]): inactive
- Activity (Homo sapiens [9]): inactive
- Activity (Homo sapiens [10]): inactive
- Activity (LS174T [11]): 1.6 cm3
- Activity (Homo sapiens [12]): Active
- Activity (Homo sapiens [13]): Active
- Activity (Homo sapiens [14]): Active
- Activity (Homo sapiens [15]): Active
- Activity (Homo sapiens [16]): inactive
- Activity (HUVEC [17]): Active
- Activity (Homo sapiens [18]): Active
- Activity [19]: 0.15 cm3
- Activity [20]: 60%
- Activity (Homo sapiens [21]): Active
- Activity (HUVEC [22]): Active
- Activity (HUVEC [23]): Active
